# Assay results taken from ChEMBL document CHEMBL2062420, “Triazole Appending Agent (TAAG): A New Synthon for Preparing Iodine-Based Molecular Imaging and Radiotherapy Agents” (ACS Med Chem Lett, 2012).
# Experiments:
# [1] = Lipophilicity, log D of the compound at pH 7.4; type: physicochemical; conditions: buffer
# [2] = tested on: Mus musculus; test: Biodistribution in Balb/c mouse large intestine at 1.37 MBq, iv up to 30 mins by gamma counter; type: ADME, organism-based; conditions: in vivo, 0.5 h
# [3] = tested on: Mus musculus; test: Biodistribution in Balb/c mouse skeletal muscle at 1.37 MBq, iv up to 30 mins by gamma counter; type: ADME, organism-based, Muscle tissue; conditions: in vivo, 0.5 h
# [4] = tested on: Blood; test: Biodistribution in Balb/c mouse blood at 1.37 MBq, iv up to 30 mins by gamma counter; type: ADME, organism-based; conditions: in vivo, 0.5 h
# [5] = tested on: Thyroid gland; test: Biodistribution in Balb/c mouse thyroid at 1.37 MBq, iv up to 30 mins by gamma counter; type: ADME, organism-based; conditions: in vivo, 0.5 h
# [6] = tested on: Mus musculus; test: Biodistribution in Balb/c mouse adrenals at 1.37 MBq, iv up to 30 mins by gamma counter; type: ADME, organism-based, Adrenal tissue; conditions: in vivo, 0.5 h
# [7] = tested on: Spleen; test: Biodistribution in Balb/c mouse spleen at 1.37 MBq, iv up to 30 mins by gamma counter; type: ADME, organism-based; conditions: in vivo, 0.5 h
# [8] = tested on: Urinary bladder; test: Biodistribution in Balb/c mouse bladder at 1.37 MBq, iv up to 30 mins by gamma counter; type: ADME, organism-based; conditions: in vivo, 0.5 h
# [9] = tested on: Liver; test: Biodistribution in Balb/c mouse liver at 1.37 MBq, iv up to 30 mins by gamma counter; type: ADME, organism-based; conditions: in vivo, 0.5 h
# [10] = tested on: Mus musculus; test: Biodistribution in Balb/c mouse small intestine at 1.37 MBq, iv up to 30 mins by gamma counter; type: ADME, organism-based; conditions: in vivo, 0.5 h
# [11] = tested on: Kidney; test: Biodistribution in Balb/c mouse kidneys at 1.37 MBq, iv up to 30 mins by gamma counter; type: ADME, organism-based; conditions: in vivo, 0.5 h
# [12] = Stability of the compound in PBS at pH 7.4 after 48 hrs; type: physicochemical; conditions: buffer, pH 7.4, 48 h
# [13] = tested on: Lung; test: Biodistribution in Balb/c mouse lungs at 1.37 MBq, iv up to 30 mins by gamma counter; type: ADME, organism-based; conditions: in vivo, 0.5 h
# [14] = tested on: Bone; test: Biodistribution in Balb/c mouse bone at 1.37 MBq, iv up to 30 mins by gamma counter; type: ADME, organism-based, Bone element; conditions: in vivo, 0.5 h
# [15] = tested on: Brain; test: Biodistribution in Balb/c mouse brain at 1.37 MBq, iv up to 30 mins by gamma counter; type: ADME, organism-based; conditions: in vivo, 0.5 h
# [16] = tested on: Stomach; test: Biodistribution in Balb/c mouse stomach at 1.37 MBq, iv up to 30 mins by gamma counter; type: ADME, organism-based; conditions: in vivo, 0.5 h
# [17] = Stability in PBS at pH 7.4 assessed as deiodination of compound after 48 hrs; type: physicochemical; conditions: buffer, pH 7.4, 48 h
# [18] = tested on: Heart; test: Biodistribution in Balb/c mouse heart at 1.37 MBq, iv up to 30 mins by gamma counter; type: ADME, organism-based; conditions: in vivo, 0.5 h
# [19] = tested on: Thyroid gland; test: Drug uptake in NCr nude mouse thyroid xenografted with human LNCAP cells at 0.63 MBq, iv measured 23 hrs post injection by gamma counting; type: ADME, organism-based; conditions: in vivo
# [20] = Drug uptake in NCr nude mouse tumor xenografted with human LNCAP cells at 0.63 MBq, iv measured 1 hrs post injection by gamma counting; type: ADME, organism-based, Neoplasm; conditions: in vivo
# [21] = tested on: Urinary bladder; test: Drug uptake in NCr nude mouse bladder xenografted with human LNCAP cells at 37 MBq, iv measured 2 hrs post injection by gamma counting; type: ADME, organism-based; conditions: in vivo
# How it was run: (§1)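 Male NCr nude mice bearing LNCap tumours (PSMA-expressing) received 37 MBq of the radioiodinated PSMA-TAAG conjugate via the tail vein. Distribution was followed by scintigraphic imaging at 2 h and 24 h post-injection, with a fused scintigraphic-CT image taken at 23 h.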
# [22] = Drug uptake in NCr nude mouse tumor xenografted with human LNCAP cells at 0.63 MBq, iv measured 23 hrs post injection by gamma counting; type: ADME, organism-based, Neoplasm; conditions: in vivo
# [23] = tested on: Kidney; test: Drug uptake in NCr nude mouse kidney xenografted with human LNCAP cells at 37 MBq, iv measured 2 hrs post injection by gamma counting; type: ADME, organism-based; conditions: in vivo; how it was run: as §1
# [24] = Drug uptake in NCr nude mouse tumor xenografted with human LNCAP cells at 37 MBq, iv measured 2 hrs post injection by gamma counting; type: ADME, organism-based, Neoplasm; conditions: in vivo; how it was run: as §1
# [25] = Drug uptake in NCr nude mouse tumor xenografted with human LNCAP cells at 37 MBq, iv measured 24 hrs post injection by gamma counting; type: ADME, organism-based, Neoplasm; conditions: in vivo; how it was run: as §1
# [26] = Drug uptake in NCr nude mouse tumor xenografted with human LNCAP cells measured 1 hr post injection in presence of PSMA inhibition PMPA; type: ADME, Neoplasm; conditions: tumor (human LNCaP xenograft), with PMPA (PSMA inhibitor), amount not stated, read-out: Drug uptake
# [27] = tested on: Thyroid gland; test: Drug uptake in NCr nude mouse thyroid xenografted with human LNCAP cells at 37 MBq, iv measured 24 hrs post injection by gamma counting; type: ADME, organism-based; conditions: in vivo; how it was run: as §1
compound,measurement,setting,value
O=C(O)c1ccc(I)cc1,logD,[1],0.07
O=C(O)Cn1cc([123I])nn1,Drug uptake,[2],Not Active
same,Drug uptake,[3],Not Active
same,Drug uptake,[4],Not Active
same,Drug uptake,[5],Not Active
same,logD,[1],-2.58
same,Drug uptake,[6],Not Active
same,Drug uptake,[7],Not Active
same,Drug uptake,[8],Active
same,Drug uptake,[9],Not Active
same,Drug uptake,[10],Not Active
same,Drug uptake,[11],Not Active
same,Stability,[12],Stable
same,Drug uptake,[13],Not Active
same,Drug uptake,[14],Not Active
same,Drug uptake,[15],Not Active
same,Drug uptake,[16],Not Active
same,Stability,[17],Stable
same,Drug uptake,[18],Not Active
O=C(O)CC[C@H](NC(=O)N[C@@H](CCCCNC(=O)Cn1cc([123I])nn1)C(=O)O)C(=O)O,Drug uptake,[19],10 % ID/g
same,logD,[1],-3.23
same,Drug uptake,[20],20 % ID/g
same,Drug uptake,[21],Active
same,Drug uptake,[22],15 % ID/g
same,Drug uptake,[23],Active
same,Drug uptake,[24],Active
same,Drug uptake,[25],Active
same,tissue uptake at 1 h,[26],< 2 %ID/g
same,Drug uptake,[27],Active
